Screening data as filed in PubChem BioAssay.
This is a sample that favours compounds with a hit; in the whole collection about 4% have one here.
S1P3 antag – S1P3 receptor antagonists, primary screen, cell-based; inhibition, % at 4.98 µM; 170,000 compounds, 0.27% hits; Sphingosine 1-phosphate receptor 3 (Homo sapiens), Q99500; CHO S1P3 NFAT-BLA reporter, FRET fluorescence, antagonist mode;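 active = inhibition above the plate cutoff, the mean inhibition of test wells on that plate plus 3 SD, cut at about 28% in these data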;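 note: cells challenged with S1P at its EC80 of 0.8 µM; blue over green emission ratio from cleaved BLA substrate after 4 h stimulation; 0% = S1P-stimulated wells and 100% = unstimulated DMSO-only wells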
Target sequence (Q99500 whole entry, looked up): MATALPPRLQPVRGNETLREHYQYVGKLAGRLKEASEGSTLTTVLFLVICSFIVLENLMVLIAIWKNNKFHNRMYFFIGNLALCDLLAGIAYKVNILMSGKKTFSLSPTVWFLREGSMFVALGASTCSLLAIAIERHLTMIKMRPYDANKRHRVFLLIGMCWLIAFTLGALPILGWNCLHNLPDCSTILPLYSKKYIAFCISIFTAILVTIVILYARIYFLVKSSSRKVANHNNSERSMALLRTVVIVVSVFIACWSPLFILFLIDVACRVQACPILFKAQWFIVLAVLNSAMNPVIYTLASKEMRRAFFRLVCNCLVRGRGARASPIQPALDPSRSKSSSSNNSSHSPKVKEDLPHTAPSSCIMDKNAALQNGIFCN
CHOP inhibitor – inhibitors of CHOP promoter induction, primary screen, cell-based, unfolded protein response, luciferase reporter; CHO-K1 CHOP-promoter luciferase, tunicamycin-induced, 15-18 h; inhibition, % at 10 µM; 220,000 compounds, 3.8% hits; AID 2732, 2010;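 active = compounds that reduced the stress-induced luciferase reporter signal by more than about 70% of percent inhibition, limit read from the data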;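 note: 0% = tunicamycin plus vehicle and 100% = wells without tunicamycin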
Hsp70 act – Hsp70 transcriptional activators, primary screen, cell-based, HeLa, Hsp70 promoter luciferase, luminescence, 10 µM | HeLa Hsp70 promoter luciferase reporter; scaled: vehicle 0, proteasome-inhibitor control 100% | activation, % at 10 µM | 200,000 compounds, 0.04% hits;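 active = activation above the mean across all tested compounds plus 3 SD, cutoff set per campaign, cut at about 5.5% in these data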;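 note: 100% = MG132 at 30 µM as the positive control and 0% = DMSO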
MDM2 E3 inh – MDM2-luciferase reporter signal enhancers, primary screen, MDM2 E3 ligase inhibitor project, cell-based, luminescence, 1536-well | E3 ubiquitin-protein ligase Mdm2 (Homo sapiens), Q00987 | cell-based MDM2 ubiquitination luciferase reporter, 2 h; 0 = plate control, 100 = twice control, blank-subtracted | signal enhancement, % at 5 µM | 210,000 compounds, 0.11% hits | AID 1230, 2008;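 active = signal enhancement of 30% or more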;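 note: luminescence tracks abundance of the self-degrading MDM2-luciferase fusion protein; higher signal means inhibition of MDM2 E3 ligase activity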
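test system = mammalian cells stably expressing self-ubiquitinating, self-degrading MDM2 E3–luciferase fusion | quantity = 2000 cells/well | incubation = cell settling 4 h, compound treatment 2 h, both 37 °C | signal = luminescence with SteadyLite reagent, 15 min at room temperature | evaluation = % enhancement relative to plate controls after blank subtraction | benchmarks = plate controls and plate blanks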
The depositor's hits bear a star; . = no result shown.

SMILES	S1P3 antag	CHOP inhibitor	Hsp70 act	MDM2 E3 inh
CCOC(=O)c1ccc(-n2c(C)ccc2C)cc1	8	-14	0	-1
COc1ccc(N2C(=O)C(CN3CCN(C)CC3)C2c2ccccc2)cc1 (configuration not stated)	-2	3	0	-15
COC(=O)c1c(NC(=O)Cn2cnc([N+](=O)[O-])n2)sc2c1CCC(C)C2 (configuration not stated)	-8	75*	0	0
COCCNc1nnc(SCC(=O)c2c[nH]c3ccccc23)s1	-2	20	0	-6
Cc1ccc(-c2nn3c(C)nnc3s2)cc1NC(=O)c1ccc(-c2ccc(Cl)cc2Cl)o1	-3	81*	0	.
COCCn1c(=NC(=O)c2ccco2)sc2cc(C(=O)OC)ccc21	4	-7	0	-18
Cc1cc(C)cc(NS(=O)(=O)c2ccc3c(c2)c(=O)n(C)c(=O)n3C)c1	.	93*	-1	-11
OC(COc1cccc2ccccc12)CN1CCN(c2cccc(Cl)c2)CC1 (configuration not stated)	-3	71*	.	.
CCOC(=O)c1c(C)nc(C)c(C(=O)OCC)c1-c1ccc(OC)cc1	-2	-13	0	-1
Cc1cc(C)n(-c2nc(NC(C)(C)C)nc(NC(C)(C)C)n2)n1	38	78*	0	0
CCc1c(C)sc(NC(=O)c2cc(-c3cc(OC)ccc3OC)on2)c1C#N	-26	86*	0	-14
O=C(OCC(=O)N1CCOCC1)c1c(Cl)ccc(Cl)c1Cl	8	21	1	-18
COc1ccc2nc(NC(=O)C3CCCN(S(=O)(=O)c4c(C)noc4C)C3)sc2c1 (configuration not stated)	-7	75*	0	-11
COC(=O)C1=C(C)N=c2s/c(=C3\C(=O)Nc4ccccc43)c(=O)n2C1c1ccccc1 (configuration not stated)	-22	79*	0	-11
CCc1ccccc1N1CCN(S(=O)(=O)c2ccc(F)c(C)c2)CC1	4	74*	0	-16
O=C1C(Cl)=C(NCCCO)C(=O)c2ccccc21	.	-1	0	-14
Cc1cccc(C)c1NC(=O)CSc1ncnc2nc[nH]c12	.	25	0	7
Oc1ccccc1N=Nc1ccccc1O	-9	73*	0	-10
NC(=O)CC(NC(=O)c1ccc(Br)cc1)c1ccc(N2CCN(c3ccccn3)CC2)c([N+](=O)[O-])c1 (configuration not stated)	.	22	.	7
CCS(=O)CCSc1nc2ccccc2s1 (configuration not stated)	.	45	0	-36
CCN(CC)S(=O)(=O)c1cccc(NC(=O)COC(=O)c2cc(C)oc2C)c1	.	72*	0	-39
COc1ccc(NC(=O)c2cc([N+](=O)[O-])ccc2O)cc1	-1	75*	0	.
O=C(c1ccco1)N1CCN(c2nnc(-c3ccccc3)c3ccccc23)CC1	.	-1	0	-5
COc1ccc(-c2cn3cc(Cl)ccc3n2)cc1OC	24	.	0	9
Cc1ccc(-n2cc(CNCCc3cscn3)c(-c3ccc(F)cc3)n2)cc1	-2	85*	0	-3
SMILES	S1P3 antag	CHOP inhibitor	Hsp70 act	MDM2 E3 inh
Cc1ccc(/C(O)=C/C(=O)C(=O)NNC(=O)C(O)(c2ccccc2)c2ccccc2)cc1	.	85*	0	-3
NNC(=O)CN1CCN(c2ncc(C(F)(F)F)cc2Cl)CC1	-1	-4	0	-11
CC(C)(C)c1ccc(S(=O)(=O)NCCc2ccncc2)cc1	-3	27	0	-4
CCCn1c2c(c(O)c(C(=O)Nc3nc4ccccc4s3)c1=O)CCCC2	-19	-17	0	-5
Oc1cccc(C2c3[nH]c4ccccc4c3CCN2Cc2ccoc2)c1 (configuration not stated)	-1	18	0	-2
Cn1c(N)c(C(=O)COC(=O)CCOc2ccc(C(C)(C)C)cc2)c(=O)n(C)c1=O	-17	71*	0	-7
O=C1NC(=O)/C(=C\c2ccc(OCc3cccc([N+](=O)[O-])c3)cc2)N1	-7	76*	0	-4
Cc1sc2ncnc(NCCc3ccc(S(N)(=O)=O)cc3)c2c1C	.	73*	0	.
CCOC(=O)c1c(NC(=O)CN2CCCCC2)sc(C)c1C	-13	-6	0	0
CC(=O)NC(NC(=S)Nc1ccc(C)cc1C)C(Cl)(Cl)Cl (configuration not stated)	-9	-2	.	-4
CC(C)(c1ccccc1)c1ccc(OCCn2cnc3ccccc3c2=O)cc1	.	77*	0	-12
C[n+]1cc2c3c(ccc2c2ccc4cc5c(cc4c21)OCO5)OCO3	.	-6	.	.
Cc1nc(NC(=O)CCc2ccccc2)ccc1Br	.	80*	0	-19
Cc1cc(-c2csc(N)n2)c(C)n1CCc1ccccc1	31	81*	0	-10
CCCC(=O)Nc1ccc(-c2nc3cc(C)c(C)cc3o2)cc1	19	95*	0	-3
Cc1cc2c(cc1C)CSC(c1ccc(O)cc1)SC2	.	90*	0	-8
O=C1Nc2ccccc2C12OCC1(CO2)COC2(OC1)C(=O)Nc1ccccc12 (configuration not stated)	.	-12	0	-7
Cc1cccc(C)c1OCC(O)CN1CCC(CN2C(=O)c3cccc4cccc(c34)C2=O)CC1 (configuration not stated)	.	79*	0	-17
Cc1ccc(S(=O)(=O)NCCSCc2ccccc2)cc1	.	22	0	-16
CC(C)=CCC/C(C)=C/C=N/NC(=O)c1cccc([N+](=O)[O-])c1	-2	89*	0	-19
C=CCc1ccccc1OCC(O)CN1CCN(CCN2C(=O)c3cccc4cccc(c34)C2=O)CC1 (configuration not stated)	8	86*	0	-4
Cc1nonc1OCCNCc1c(C(=O)N(C)C)nc2ccc(Cl)cn12	17	8	0	-23
O=C(CN1C(=O)/C(=C/c2ccccc2)SC1=S)Nc1cccnc1	-5	28	0	-7
CC(C1CC2CCC1C2)n1c(-c2cccs2)n[nH]c1=S (configuration not stated)	-4	24	.	.
O=C(COC(=O)C12CC3CC(CC(C3)C1)C2)NC12CC3CC(CC(C3)C1)C2	.	76*	0	-13
SMILES	S1P3 antag	CHOP inhibitor	Hsp70 act	MDM2 E3 inh
O=C(NC1CC1)c1cc(=O)c2ccccc2o1	.	15	0	-1
CCOC(=O)c1c(N)sc(C(O)(C(F)(F)F)C(F)(F)F)c1-c1ccccc1	.	105*	0	-16
O=C(O)c1ccccc1C(=O)Nc1cccc([N+](=O)[O-])c1	5	1	.	-7
CCSc1nnc([C@H](Cc2ccccc2)NC(=O)OC(C)(C)C)o1	.	10	0	-12
O=C(c1ccccc1)c1nn(-c2ccc(Cl)cc2)c(=O)cc1C(F)(F)F	.	90*	0	-26
Cc1cc(C)nc(NS(=O)(=O)c2ccc(NC(=S)NC(=O)C3CCCC3)cc2)n1	.	72*	0	-18
Cc1ccc(C)c(NC(=O)CN(C)C(=O)COc2ncnc3sccc23)c1	4	-10	0	7
CC(C)COP(=O)(OCC(C)C)C(Nc1ccccc1)c1ccc(F)cc1 (configuration not stated)	3	75*	0	0
CC(=O)C(Sc1nc(NC(C)(C)C)nc(N(C)C)n1)C(C)=O	.	73*	0	-23
COc1ccc(NS(=O)(=O)c2cc([N+](=O)[O-])ccc2N/N=C\c2c(C)[nH]c3ccccc23)cc1	.	0	0	-7
